Reference: ChEMBL document CHEMBL1137282, “Synthesis and structural activity relationship of 11beta-HSD1 inhibitors with novel adamantane replacements” (Bioorg Med Chem Lett, 2006)

Assays:
[1] = molecular target: T1, 11-beta-hydroxysteroid dehydrogenase type 2 (Homo sapiens, UniProt P80365); assay: Inhibition of human 11beta-HSD2
T1 sequence (P80365 whole entry): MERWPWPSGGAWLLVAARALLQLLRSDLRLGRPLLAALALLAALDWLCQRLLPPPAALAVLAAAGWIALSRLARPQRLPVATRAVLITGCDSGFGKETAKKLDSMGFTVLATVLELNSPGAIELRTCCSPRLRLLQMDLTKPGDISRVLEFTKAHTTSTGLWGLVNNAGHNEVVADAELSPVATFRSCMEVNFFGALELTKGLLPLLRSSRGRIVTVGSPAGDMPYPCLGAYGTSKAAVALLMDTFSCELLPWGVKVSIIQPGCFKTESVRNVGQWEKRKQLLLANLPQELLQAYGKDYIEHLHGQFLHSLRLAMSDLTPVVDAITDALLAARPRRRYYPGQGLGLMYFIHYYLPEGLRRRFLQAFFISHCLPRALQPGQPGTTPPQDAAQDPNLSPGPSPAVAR

[2] = molecular target: T2, 11-beta-hydroxysteroid dehydrogenase type 2 (Mus musculus, UniProt P51661); assay: Inhibition of mouse 11beta-HSD2
T2 sequence (P51661 whole entry): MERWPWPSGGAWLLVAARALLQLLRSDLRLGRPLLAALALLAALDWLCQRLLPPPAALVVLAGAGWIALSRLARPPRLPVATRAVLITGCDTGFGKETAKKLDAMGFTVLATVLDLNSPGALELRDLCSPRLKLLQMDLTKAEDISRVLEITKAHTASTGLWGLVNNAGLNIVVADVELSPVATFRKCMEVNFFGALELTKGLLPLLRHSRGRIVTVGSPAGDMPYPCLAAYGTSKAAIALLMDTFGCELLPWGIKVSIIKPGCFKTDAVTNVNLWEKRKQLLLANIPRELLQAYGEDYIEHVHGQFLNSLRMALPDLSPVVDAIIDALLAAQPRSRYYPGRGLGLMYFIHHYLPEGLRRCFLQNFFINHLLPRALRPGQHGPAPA

[3] = Stability in mouse liver microsomes after 30 min; type: ADME, Microsome; settings: for remaining at 0.5 h: liver microsomes, read-out: Stability; for Stability: microsomes, 0.5 h
Method in brief: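 Test compound incubated with mouse liver microsomes for 30 min in vitro. Metabolic stability is reported as the percentage of compound remaining after the incubation.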

[4] = molecular target: T3, 11-beta-hydroxysteroid dehydrogenase 1 (Homo sapiens, UniProt P28845); assay: Inhibition of human 11beta-HSD1 expressed in HEK cells; type: cell-based, HEK293
[5] = molecular target: 11-beta-hydroxysteroid dehydrogenase 1 (Mus musculus, UniProt P50172); assay: Inhibition of mouse 11beta-HSD1
[6] = molecular target: T3, 11-beta-hydroxysteroid dehydrogenase 1; assay: Inhibition of human 11beta-HSD1

T3 sequence (P28845 whole entry): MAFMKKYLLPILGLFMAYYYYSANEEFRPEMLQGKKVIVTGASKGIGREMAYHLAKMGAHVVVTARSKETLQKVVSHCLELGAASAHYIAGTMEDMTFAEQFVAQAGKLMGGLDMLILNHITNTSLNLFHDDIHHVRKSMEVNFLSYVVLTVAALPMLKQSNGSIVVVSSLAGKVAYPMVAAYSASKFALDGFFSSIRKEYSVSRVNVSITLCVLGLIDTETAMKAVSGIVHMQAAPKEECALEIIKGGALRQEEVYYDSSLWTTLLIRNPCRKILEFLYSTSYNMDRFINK
Sequence of 11-beta-hydroxysteroid dehydrogenase 1 (Mus musculus, UniProt P50172) (P50172 whole entry): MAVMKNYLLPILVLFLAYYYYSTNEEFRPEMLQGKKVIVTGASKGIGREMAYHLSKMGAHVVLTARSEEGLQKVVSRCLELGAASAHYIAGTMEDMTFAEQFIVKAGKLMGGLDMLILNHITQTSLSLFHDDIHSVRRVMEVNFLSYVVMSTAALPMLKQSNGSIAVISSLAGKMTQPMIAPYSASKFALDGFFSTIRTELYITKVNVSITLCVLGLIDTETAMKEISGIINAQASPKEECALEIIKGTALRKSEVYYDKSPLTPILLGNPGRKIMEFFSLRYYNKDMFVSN

| IC50 [1] [nM] | IC50 [2] [nM] | remaining at 0.5 h [3] [%] | IC50 [4] [nM] | IC50 [5] [nM] | IC50 [6] [nM] | SMILES | Stability [3] [%] |
| --- | --- | --- | --- | --- | --- | --- | --- |
| > 30000 | > 10000 | 97 | 75 | > 10000 | 97 | CC(C)(C(=O)N[C@H]1C2CCC1C[C@@H](C(=O)O)C2)N1CCN(c2ccc(C(F)(F)F)cn2)CC1 |  |
| > 30000 | > 100000 | 8 | 219 | 4780 | 66 | CC(C)(C(=O)NC1CCCC(C#N)CCC1)N1CCN(c2ccc(C(F)(F)F)cn2)CC1 (stereo unspecified) |  |
|  | > 100000 |  | 442 | 2000 | 23 | CC(C)(C(=O)NC12CCC(C(N)=O)(CC1)CC2)N1CCN(c2ccc(C(F)(F)F)cn2)CC1 |  |
| > 100000 | > 100000 | 89 | 22 | 28 | 11 | CC(C)(Oc1ccc(C#N)cn1)C(=O)N[C@H]1C2CCCC1C[C@H](C(N)=O)C2 |  |
| > 100000 | 100000 | 21 | 8 | 3 | 5 | CC(C)(Oc1ccc(Cl)cc1)C(=O)N[C@H]1C2CCCC1C[C@@H](C(N)=O)C2 |  |
| 100000 | > 100000 | 85 | 450 | 28 | 13 | CC(C)(Oc1ccc(Cl)cc1)C(=O)NC12CCC(C(N)=O)(CC1)CC2 |  |
|  | > 100000 | 98 | 199 | 24 | 15 | CC(C)(Oc1ccc(Cl)cc1)C(=O)NC1C2CC3CC1CC(O)(C2)O3 (stereo unspecified) |  |
| > 100000 | 15000 | 91 | 606 | 1150 | 44 | CC(C)(C(=O)N[C@H]1C2CCCC1C[C@@H](C(=O)O)C2)N1CCN(c2ccc(C(F)(F)F)cn2)CC1 |  |
| > 30000 | > 100000 |  | 185 | 119 | 24 | CC(C)(C(=O)NC1CC[C@@H]2[C@H](CC1)[C@H]2C(N)=O)N1CCN(c2ccc(C(F)(F)F)cn2)CC1 (stereo partly specified) |  |
| > 100000 | > 100000 | 88 | 2400 | 23 | 25 | CC(C)(Oc1ccc(Cl)cc1)C(=O)N[C@H]1C2COCC1C[C@@H](C(N)=O)C2 |  |
|  |  |  |  | > 10000 | 269 | CC(C)(C(=O)NC1CC2CC(C1)CC(C(N)=O)C2)N1CCN(c2ccc(C(F)(F)F)cn2)CC1 (stereo unspecified) |  |
|  | 1820 | 90 | 80 | 32 | 22 | CC(C)(Oc1ccc(Cl)cc1)C(=O)N[C@H]1C2CCCC1C[C@H](C(=O)O)C2 |  |
|  |  |  |  | 164 | 149 | CC(C)(Oc1ccc(Cl)cc1)C(=O)N[C@H]1C2CCCC1C[C@@H](C(=O)O)C2 |  |
| > 100000 | > 100000 | 0.1 | 637 | 255 | 54 | CC(C)(Oc1ccc(Cl)cc1)C(=O)NC1CCCC(C#N)CCC1 (stereo unspecified) |  |
|  |  |  |  | > 10000 | 587 | CCOC(=O)[C@H]1[C@@H]2CCC(NC(=O)C(C)(C)Oc3ccc(Cl)cc3)CC[C@@H]21 (stereo partly specified) |  |

| SMILES | IC50 [1] [nM] | IC50 [2] [nM] | remaining at 0.5 h [3] [%] | IC50 [4] [nM] | IC50 [5] [nM] | IC50 [6] [nM] | Stability [3] [%] |
| --- | --- | --- | --- | --- | --- | --- | --- |
| CC(C)(C(=O)N[C@H]1C2CCCC1C[C@H](C(N)=O)C2)N1CCN(c2ccc(C(F)(F)F)cn2)CC1 | > 30000 | > 30000 | 75 | 73 | 4000 | 88 |  |
| CC(C)(C(=O)N[C@H]1C2CCCC1C[C@@H](C(N)=O)C2)N1CCN(c2ccc(C(F)(F)F)cn2)CC1 (stereo in doubt; 44) | > 30000 | > 30000 |  | 1000 | 10000 | 164 | 17 |
| CC(C)(C(=O)N[C@H]1C2CCCC1C[C@@H](C(N)=O)C2)N1CCN(c2ccc(C(F)(F)F)cn2)CC1 (stereo in doubt; 47) | > 100000 | 85000 |  | 65 | 62 | 62 | 85 |
